Consider 15 compounds from ChEMBL document CHEMBL4808222, “Design and Synthesis of Novel Spiro Derivatives as Potent and Reversible Monoacylglycerol Lipase (MAGL) Inhibitors: Bioisosteric Transformation from 3-Oxo-3,4-dihydro-2H-benzo[b][1,4]oxazin-6-yl Moiety” (J Med Chem, 2021).

A short description of data set [1]: Lipophilicity, logD of the compound at pH 7.4 by UPHLC analysis. The data set is classed as physicochemical. Particulars: buffer.
Data set [2] in a line: Drug uptake in C57BL/6J Jcl mouse assessed as brain concentration at 0.1 mg/kg, po measured after 60 mins by LC-MS/MS analysis. The format is ADME, organism-based. Conditions: read-out: Drug uptake. The essentials: (§1)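 Male C57BL/6J Jcl mice, 8 weeks old, given a single oral dose as a suspension in 0.5% methylcellulose at 10 mL/kg. Plasma and brain hemispheres collected 60 min post-dose (n = 4 per group). Levels measured by LC/MS/MS.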

Data set [3] can be described thus: Drug uptake in C57BL/6J Jcl mouse assessed as brain concentration at 3 mg/kg, po measured after 60 mins by LC-MS/MS analysis. The data set is classed as ADME, organism-based. Particulars: read-out: Drug uptake. Put shortly:
as §1

Data set [4] is described as follows: Drug uptake in C57BL/6J Jcl mouse assessed as brain concentration at 1 mg/kg, po measured after 60 mins by LC-MS/MS analysis. Conditions: read-out: Drug uptake. The data set is classed as ADME, organism-based. Put shortly:
as §1

A short description of data set [5]: Drug uptake in C57BL/6J Jcl mouse assessed as plasma concentration at 10 mg/kg, po measured after 60 mins by LC-MS/MS analysis. Conditions: read-out: Drug uptake. The data set is classed as ADME, organism-based. The essentials:
as §1

Data set [6] in a line: Drug uptake in C57BL/6J Jcl mouse assessed as plasma concentration at 0.1 mg/kg, po measured after 60 mins by LC-MS/MS analysis. The data set is classed as ADME, organism-based. Conditions: read-out: Drug uptake. The essentials: as §1
A short description of data set [7]: Drug uptake in C57BL/6J Jcl mouse assessed as plasma concentration at 1 mg/kg, po measured after 60 mins by LC-MS/MS analysis. The data set is classed as ADME, organism-based. Particulars: read-out: Drug uptake. Put shortly: as §1
Data set [8] can be described thus: Drug uptake in C57BL/6J Jcl mouse assessed as brain concentration at 0.3 mg/kg, po measured after 60 mins by LC-MS/MS analysis. The format is ADME, organism-based. Conditions: read-out: Drug uptake. Put shortly: as §1
Data set [9] in a line: Drug uptake in C57BL/6J Jcl mouse assessed as brain concentration at 10 mg/kg, po measured after 60 mins by LC-MS/MS analysis. The data set is classed as ADME, organism-based. Conditions: read-out: Drug uptake. The essentials:
as §1

Data set [10] is described as follows: Drug uptake in C57BL/6J Jcl mouse assessed as plasma concentration at 3 mg/kg, po measured after 60 mins by LC-MS/MS analysis. Conditions: read-out: Drug uptake. The format is ADME, organism-based. The essentials:
as §1

Data set [11] can be described thus: Drug uptake in C57BL/6J Jcl mouse assessed as plasma concentration at 0.3 mg/kg, po measured after 60 mins by LC-MS/MS analysis. The format is ADME, organism-based. Conditions: read-out: Drug uptake. Put shortly: as §1
A short description of data set [12]: Aqueous solubility of the compound in pH 6.8 JP2 fluid measured after 18 hrs by shake flask method based UHPLC analysis. The format is physicochemical.

≈ marks a conversion by molar mass, not a printed value.

Broadly, the logD is the decadic logarithm of the distribution of all forms, ionised or not, between an organic phase and buffer at a given pH. Lower therefore signals a more hydrophilic compound. `CC(Oc1ccc(F)cc1Cl)C1CCN(C(=O)[C@H]2C[C@]3(COC(=O)N3)C2)CC1` (stereo partly specified) came in with a logD in data set [1] of 2.8.

Consider `Cc1cc(COC2CN(C(=O)[C@H]3C[C@]4(COC(=O)N4)C3)C2)ccc1Cl`, for which the logD in data set [1] was found to be 2.4. In the case of `O=C1N[C@]2(CO1)C[C@H](C(=O)N1CC(OCc3ccc(C(F)(F)F)c(C(F)(F)F)c3)C1)C2`, the logD in [1] was 2.5.

Consider `O=C1CCC2(CCCN(C(=O)N3CCC(COc4ccc(F)cc4Cl)CC3)C2)N1` (stereo unspecified), for which the logD in data set [1] was 3.1.

Compound `O=C1N[C@]2(CO1)C[C@H](C(=O)N1CCC(COc3ccc(F)cc3Cl)CC1)C2` had a logD in data set [1] of 2.6.

Consider `O=C1CC[C@H](CCC(=O)N2CCC(COc3ccc(F)cc3Cl)CC2)N1`, for which the log distribution coefficient (logD) in data set [1] is 2.7. Consider `CCC(Oc1ccc(F)cc1Cl)C1CCN(C(=O)[C@H]2C[C@]3(COC(=O)N3)C2)CC1` (stereo partly specified), for which the logD in [1] was 3.1. The compound `O=C1CCC(COC(=O)N2CCC(COc3ccc(F)cc3Cl)CC2)N1` (stereo unspecified) returned a logD in data set [1] of 2.7. In data set [1], `O=C1N[C@]2(CO1)C[C@H](C(=O)N1CC(OCc3ccc(C(F)(F)F)c(Cl)c3)C1)C2` showed a logD of 2.4. For orientation: thermodynamic solubility means the concentration in solution at equilibrium with solid. Consider `Cc1ccc(COC2CN(C(=O)[C@H]3C[C@]4(COC(=O)N4)C3)C2)cc1Cl`, for which the concentration at 1 h in [2] came to 31 ng/g; in data set [3], 322 ng/g; in [4] it was 169 ng/g; in data set [5] it was 1520 ng/mL; in data set [6], 17 ng/mL; in data set [7], 163 ng/mL. Moreover, the concentration at 1 h was determined as 99 ng/g in data set [8], 711 ng/g in data set [9], 457 ng/mL in data set [10] and 62 ng/mL in data set [11]. The same compound showed a log distribution coefficient (logD) in data set [1] of 2.3. Also, in data set [12], the thermodynamic solubility at 18 h stood at 330 µg/mL (≈ 905 µM). For `O=C1COCC(CCC(=O)N2CCC(COc3ccc(F)cc3Cl)CC2)N1` (stereo unspecified), the pH-dependent lipophilicity (logD) in data set [1] came to 2.7. `O=C1COc2ncc(C(=O)N3CCC(COc4ccc(F)cc4Cl)CC3)cc2N1` gave a logD in data set [1] of 3. The same measure, in the same setting: under `O=C1N[C@]2(CO1)C[C@H](C(=O)N1CC(OCc3ccc(Cl)cc3Cl)C1)C2` stands 2.5; under `O=C1CCC(CCC(=O)N2CCC(COc3ccc(F)cc3Cl)CC2)N1` (stereo unspecified), 3. `O=C1CC[C@@H](CCC(=O)N2CCC(COc3ccc(F)cc3Cl)CC2)N1`: in [1], the logD amounted to 2.7.
